{"source": "ChEMBL document CHEMBL1154578", "about": "“Aminosterols from the dogfish shark Squalus acanthias” (2000)", "type_in_all_cases": "functional", "key": {"[1]": {"system": "Pseudomonas aeruginosa", "test": "Antimicrobial activity against Pseudomonas aeruginosa ATCC 27853", "procedure,_shortened": "(§1)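 Broth microdilution MIC: log-phase microbes at (0.9-1.1) × 10⁵ cfu/mL in 0.5× trypticase soy broth, exposed to increasing amounts of aminosterol in microtiter plates, incubated at 37 °C for 18-24 h. Aminosterol starting solutions at 2 mg/mL in 250 mM sodium acetate, pH 6.6.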"}, "[2]": {"system": "Candida albicans", "test": "Antimicrobial activity against Candida albicans ATCC 90028", "procedure,_shortened": "as §1"}, "[3]": {"system": "Escherichia coli", "test": "Antimicrobial activity against Escherichia coli ATCC 25922", "procedure,_shortened": "as §1"}, "[4]": {"system": "Staphylococcus aureus", "test": "Antimicrobial activity against Staphylococcus aureus ATCC 29218", "settings": "ATCC 29213, in the assay text read “ATCC 29213” for “ATCC 29218”", "procedure,_shortened": "as §1"}}}
{"smiles": "C=C(C)C(=O)CC[C@@H](C)[C@H]1CC[C@H]2[C@@H]3[C@H](O)C[C@H]4C[C@@H](NCCCNCCCCN)CC[C@]4(C)[C@H]3CC[C@]12C", "values": [{"measurement": "MIC", "setting": "[1]", "value": 16, "unit": "µg/mL"}, {"measurement": "MIC", "setting": "[2]", "value": 2, "unit": "µg/mL"}, {"measurement": "MIC", "setting": "[3]", "value": 16, "unit": "µg/mL"}, {"measurement": "MIC", "setting": "[4]", "value": 2, "unit": "µg/mL"}]}
{"smiles": "CC(COS(=O)(=O)O)C(=O)CC[C@@H](C)[C@H]1CC[C@H]2[C@@H]3[C@H](O)C[C@H]4C[C@@H](NCCCNCCCCN)CC[C@]4(C)[C@H]3CC[C@]12C", "note": "(some centres not stated)", "values": [{"measurement": "MIC", "setting": "[1]", "value": 128, "unit": "µg/mL"}, {"measurement": "MIC", "setting": "[2]", "value": 32, "unit": "µg/mL"}, {"measurement": "MIC", "setting": "[3]", "value": 128, "unit": "µg/mL"}, {"measurement": "MIC", "setting": "[4]", "value": 8, "unit": "µg/mL"}]}
{"smiles": "CC(COS(=O)(=O)O)[C@H](O)CC[C@@H](C)[C@H]1CC[C@H]2[C@@H]3[C@H](O)C[C@H]4C[C@@H](NCCCNCCCCN)CC[C@]4(C)[C@H]3CC[C@]12C", "note": "(some centres not stated)", "values": [{"measurement": "MIC", "setting": "[1]", "value": 32, "unit": "µg/mL"}, {"measurement": "MIC", "setting": "[2]", "value": 16, "unit": "µg/mL"}, {"measurement": "MIC", "setting": "[3]", "value": 128, "unit": "µg/mL"}, {"measurement": "MIC", "setting": "[4]", "value": 4, "unit": "µg/mL"}]}
{"smiles": "CC(CSCC(N)C(=O)O)C(=O)CC[C@@H](C)[C@H]1CC[C@H]2[C@@H]3[C@H](O)C[C@H]4C[C@@H](NCCCNCCCCN)CC[C@]4(C)[C@H]3CC[C@]12C", "note": "(some centres not stated)", "values": [{"measurement": "MIC", "setting": "[1]", "value": 256, "unit": "µg/mL"}, {"measurement": "MIC", "setting": "[2]", "value": 128, "unit": "µg/mL"}, {"measurement": "MIC", "setting": "[3]", "value": 256, "unit": "µg/mL"}, {"measurement": "MIC", "setting": "[4]", "value": 8, "unit": "µg/mL"}]}
{"smiles": "CC(C)[C@](CO)(CC[C@@H](C)[C@H]1CC[C@H]2[C@@H]3[C@H](O)C[C@H]4C[C@@H](NCCCNCCCCN)CC[C@]4(C)[C@H]3CC[C@]12C)OS(=O)(=O)O", "values": [{"measurement": "MIC", "setting": "[1]", "value": 16, "unit": "µg/mL"}, {"measurement": "MIC", "setting": "[2]", "value": 32, "unit": "µg/mL"}, {"measurement": "MIC", "setting": "[3]", "value": 8, "unit": "µg/mL"}, {"measurement": "MIC", "setting": "[4]", "value": 2, "unit": "µg/mL"}]}
{"smiles": "CC(C)[C@@H](CC[C@@H](C)[C@H]1CC[C@H]2[C@@H]3[C@H](O)C[C@H]4C[C@@H](NCCCNCCCCN)CC[C@]4(C)[C@H]3C[C@H](O)[C@]12C)OS(=O)(=O)O", "values": [{"measurement": "MIC", "setting": "[1]", "value": 16, "unit": "µg/mL"}, {"measurement": "MIC", "setting": "[2]", "value": 32, "unit": "µg/mL"}, {"measurement": "MIC", "setting": "[3]", "value": 16, "unit": "µg/mL"}, {"measurement": "MIC", "setting": "[4]", "value": 8, "unit": "µg/mL"}]}
{"smiles": "CC(C)[C@@H](CC[C@@H](C)[C@H]1CC[C@H]2[C@@H]3[C@H](O)C[C@H]4C[C@@H](NCCCNCCCCN)CC[C@]4(C)[C@H]3CC[C@]12C)OS(=O)(=O)O", "note": "[SQUALAMINE]", "values": [{"measurement": "MIC", "setting": "[1]", "value": 16, "unit": "µg/mL"}, {"measurement": "MIC", "setting": "[2]", "value": 16, "unit": "µg/mL"}, {"measurement": "MIC", "setting": "[3]", "value": 4, "unit": "µg/mL"}, {"measurement": "MIC", "setting": "[4]", "value": 1, "unit": "µg/mL"}]}
{"smiles": "CC(C)[C@@H](CC[C@@H](C)[C@H]1CC[C@H]2[C@@H]3[C@H](O)C[C@H]4C[C@@H](NCCCNCCCCNCCCN)CC[C@]4(C)[C@H]3CC[C@]12C)OS(=O)(=O)O", "note": "[TRODUSQUEMINE]", "values": [{"measurement": "MIC", "setting": "[1]", "value": 4, "unit": "µg/mL"}, {"measurement": "MIC", "setting": "[2]", "value": 4, "unit": "µg/mL"}, {"measurement": "MIC", "setting": "[3]", "value": 1, "unit": "µg/mL"}, {"measurement": "MIC", "setting": "[4]", "value": 1, "unit": "µg/mL"}]}
